The values that follow come from ChEMBL document CHEMBL1122589 (J Med Chem, 1984).

Active and inactive are the calls of the source. The calls are words filed in the database; no cut-off is given here. Bounds are passed on as bounds.

Series [1] has as its system L1210. In words: In vitro concentration required to inhibit the growth of L1210 cells in culture by 50% following a 48 hr exposure. Conditions: Mus musculus, L1210, 48 h; read-out: ID50 (the source's name). The format is functional.
Series [2] in a line: Dissociation constant in aqueous DMF. The format is physicochemical. The gist of the method: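 pKa obtained by UV spectroscopy in 20% aqueous DMF.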
The species entered for series [3] is Mus musculus. In words: Percentage increase in life span of drug-treated tumor bearing controls was determined. The format is functional. In short, it runs like this: (§1)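 Survival of drug-treated mice bearing ip-inoculated leukemia was compared with untreated tumor-bearing controls. The result is expressed as percentage increase in life span (ILS), and a value above 20% was taken as statistically significant.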

The subject of another series is Nucleic Acid. Put plainly: Binding constant for DNA by ethidium bromide displacement. It counts as nucleic-acid assay.
The test system of series [4] is L1210. In words: Dose of drug given intraperitoneally on a qd 1-5 schedule that provides the highest ILS value in mice bearing 10E6 ip inoculated L1210 leukemia cells. The format is functional, Mus musculus. In short, it runs like this: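 Mice inoculated ip with 10⁶ L1210 leukemia cells; drug given ip daily on days 1-5 (qd 1-5). Optimal dose, in mg/kg/day, is the dose giving the highest increase in life span (ILS).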

Series [5] is filed under the species Mus musculus. Put plainly: Percentage increase in life span of drug-treated tumor bearing controls was determined no. in parentheses are the animals (out of a group of 6) that survived indefinitely. It counts as functional. The gist of the method: as §1
Series [6] concerns Mus musculus. In words: Dose of drug given intraperitoneally on days 1, 5, and 9 that provides the highest ILS value in mice bearing 10E6 ip inoculated P388 leukemia cells in vivo.
Another series relates to P388. The description is as above.
For series [7], the system named is L1210. In words: Potency against L1210 leukemia cells in culture in vitro according to the NCI protocols Nanomolar concentration required to inhibit the growth of L1210 cells in culture by 50% following a 48 hr exposure. Conditions: Mus musculus, L1210, 48 h; read-out: ID50 (the source's name). It counts as functional. In short, it runs like this:
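L1210 leukaemia cells were grown in culture and exposed to drug for 48 h. The value is the drug concentration giving 50% growth inhibition, expressed in nanomolar.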

The species named for series [8] is Mus musculus. Put plainly: Percentage increase in life span of drug-treated tumor bearing controls was determined no. in parentheses =no. of animals out of a 6 group that survived indefinitely. It counts as functional. In short, it runs like this: as §1
The species named for series [9] is Mus musculus. In words: Percentage increase in life span of drug-treated tumor bearing controls was determined; IN- Inactive at the highest dose tested. The format is functional, organism-based.

For the compound `CS(=O)(=O)Nc1ccc(Nc2c3ccccc3nc3ccccc23)c(OCCO)c1`, in the series with L1210 [1], the IC50 is over 1700 nM. In addition, the pKa in series [2] came to 7.53. This compound gave an ILS in the series listed under Mus musculus [3] of 67%. For the same compound, the Log K with Nucleic Acid worked out at 5.91. The compound further had an OD in the series on L1210 [4] of 62.5 mg/kg.
Regarding `CNc1cc(NS(C)(=O)=O)ccc1Nc1c2ccccc2nc2ccccc12`, the ILS in the series listed under Mus musculus [5] came to 152%. The IC50 with L1210 [1] was 71 nM. The compound also showed an OD with Mus musculus [6] of 13.3 mg/kg. This compound showed a Log K with Nucleic Acid of 6.42.
With `CCCS(=O)(=O)Nc1ccc(Nc2c3ccccc3nc3ccccc23)c(NC)c1`, the IC50 in the series with L1210 [1] was 86 nM. In addition, the ILS in the series listed under Mus musculus [3] is 73%. Moreover, the Log K in the series on Nucleic Acid turned out to be 6.61. The compound further returned an OD with P388 of 20 mg/kg.
In the same order, the values of `CS(=O)(=O)Nc1ccc(Nc2c3ccccc3nc3ccccc23)c(NCC(O)CO)c1` (stereo unspecified) are 219 nM, 84%, 6.71 and 45 mg/kg.
For the compound `CCCCCNc1cc(NS(C)(=O)=O)ccc1Nc1c2ccccc2nc2ccccc12`, the IC50 with L1210 [7] was 117 nM. The compound further yielded a Log K in the series with Nucleic Acid of 6.42. The OD in the series on P388 is 30 mg/kg.
As to `CN(C)c1cc(NS(C)(=O)=O)ccc1Nc1c2ccccc2nc2ccccc12`, the ILS in the series filed under Mus musculus [8] came to 210%. The same compound had an OD in the series with P388 of 166 mg/kg.
Turning to `CCCCCS(=O)(=O)Nc1ccc(Nc2c3ccccc3nc3ccccc23)c(NC)c1`, in the series with L1210 [1], the IC50 worked out at 144 nM. Further, the ILS in the series listed under Mus musculus [3] was 61%. In the series with Nucleic Acid, this compound registered a Log K of 6.58. The compound further gave an OD in the series with P388 of 20 mg/kg.
As for `CN(CCO)c1cc(NS(C)(=O)=O)ccc1Nc1c2ccccc2nc2ccccc12`, the IC50 in the series with L1210 [1] worked out at 1400 nM. In addition, the ILS in the series listed under Mus musculus [8] was 100%. Besides, the Log K with Nucleic Acid came out at 5.52. Also, the OD in the series on P388 came to 100 mg/kg.
Take `CCCCNc1cc(NS(C)(=O)=O)ccc1Nc1c2ccccc2nc2ccccc12`: in the series on L1210 [1], the IC50 is 185 nM. In the series on Nucleic Acid, this compound had a Log K of 6.36. The OD in the series with P388 stood at 45 mg/kg.
Take `COc1cc(NS(C)(=O)=O)ccc1Nc1c2ccccc2nc2ccccc12` [AMSACRINE]: the ILS in the series listed under Mus musculus [3] was found to be 114%. Also, the Log K with Nucleic Acid came out at 5.57. The OD in the series on L1210 [4] turned out to be 6.7 mg/kg.
`CC(=O)NNc1cc(NS(C)(=O)=O)ccc1Nc1c2ccccc2nc2ccccc12`: in the series with L1210 [1], the IC50 was over 1500 nM. Also, the Log K in the series with Nucleic Acid came out at 5.89.
Take `CCOc1cc(NS(C)(=O)=O)ccc1Nc1c2ccccc2nc2ccccc12`: the IC50 in the series with L1210 [1] amounted to 600 nM. The same compound came in with a pKa in [2] of 7.55. The compound also came in with an ILS in the series filed under Mus musculus [3] of 29%. Besides, the Log K in the series with Nucleic Acid is 5.68. The OD in the series on L1210 [4] was 250 mg/kg.
In the case of `CS(=O)(=O)Nc1ccc(Nc2c3ccccc3nc3ccccc23)c(Cl)c1`, the IC50 in the series with L1210 [1] came to 1300 nM. Besides, the Log K in the series on Nucleic Acid was found to be 5.45. In addition, in the series with L1210 [4], the OD is over 500 mg/kg.
Turning to `CCCCS(=O)(=O)Nc1ccc(Nc2c3ccccc3nc3ccccc23)c(NC)c1`, the IC50 in the series with L1210 [1] was 102 nM. Moreover, in the series listed under Mus musculus [3], the ILS was 67%. In the series with Nucleic Acid, this compound displayed a Log K of 6.66. In the series with P388, this compound registered an OD of 45 mg/kg.
The corresponding values for `CCCCCCS(=O)(=O)Nc1ccc(Nc2c3ccccc3nc3ccccc23)c(NC)c1` are 443 nM, 36%, 6.41 and 100 mg/kg.
As to `CC(C)Oc1cc(NS(C)(=O)=O)ccc1N=c1c2ccccc2[nH]c2ccccc12`, in the series with L1210 [1], the IC50 is over 1700 nM. In series [2], this compound displayed a pKa of 7.51. For the same compound, the Log K with Nucleic Acid was 5.17. Further, the OD in the series with L1210 [4] was over 500 mg/kg.
For `CCS(=O)(=O)Nc1ccc(Nc2c3ccccc3nc3ccccc23)c(NC)c1`, the IC50 in the series with L1210 [1] is 43 nM. Further, the ILS in the series listed under Mus musculus [3] was 99%. This compound gave a Log K in the series with Nucleic Acid of 6.62. Moreover, in the series on P388, the OD worked out at 13.3 mg/kg.
Regarding `CS(=O)(=O)Nc1ccc(Nc2c3ccccc3nc3ccccc23)c(N)c1`, in the series on L1210 [1], the IC50 stood at 1200 nM. Further, the increase in life span (ILS) in the series listed under Mus musculus [3] worked out at 106%. In the series with Nucleic Acid, this compound returned a Log K of 6.28. In the series on L1210 [4], this compound gave an OD of 45 mg/kg.
`CCNc1cc(NS(C)(=O)=O)ccc1Nc1c2ccccc2nc2ccccc12`: the IC50 in the series on L1210 [1] turned out to be 229 nM. Also, the increase in lifespan (ILS) in the series listed under Mus musculus [3] is recorded as 69%. The same compound came in with a Log K in the series on Nucleic Acid of 6.54. The compound also returned an OD with P388 of 45 mg/kg.
As to `CS(=O)(=O)Nc1ccc(Nc2c3ccccc3nc3ccccc23)c(NC2CCCCC2)c1`, the IC50 in the series with L1210 [1] was 470 nM. In the series with Nucleic Acid, this compound had a Log K of 6.3. The OD in the series on P388 is 45 mg/kg.
The corresponding values for `CCCCCCCNc1cc(NS(C)(=O)=O)ccc1Nc1c2ccccc2nc2ccccc12` are 181 nM, 6.54 and 45 mg/kg.
Consider `CCCCCCCS(=O)(=O)Nc1ccc(Nc2c3ccccc3nc3ccccc23)c(NC)c1`, for which, in the series with L1210 [1], the IC50 came to 397 nM. In the series listed under Mus musculus [3], the increase in lifespan (ILS) is recorded as 47%. The Log K in the series with Nucleic Acid amounted to 6.44. This compound also had an OD with P388 of 45 mg/kg.
Turning to `CS(=O)(=O)Nc1ccc(Nc2c3ccccc3nc3ccccc23)c(N2CCOCC2)c1`, the IC50 in the series on L1210 [1] was over 1600 nM. For the same compound, the Log K with Nucleic Acid turned out to be 5.26. Moreover, in the series with P388, the OD was 100 mg/kg.
The corresponding values for `CS(=O)(=O)Nc1ccc(Nc2c3ccccc3nc3ccccc23)c(N2CCCCC2)c1` are over 1600 nM, 5.69 and 100 mg/kg.
Turning to `Cc1cc(NS(C)(=O)=O)ccc1Nc1c2ccccc2nc2ccccc12`, the IC50 in the series with L1210 [1] stood at 120 nM. The compound further showed an ILS in the series listed under Mus musculus [3] of 106%. The same compound had a Log K in the series on Nucleic Acid of 5.74. In the series with L1210 [4], this compound registered an OD of 97 mg/kg.
Consider `CS(=O)(=O)Nc1ccc(Nc2c3ccccc3nc3ccccc23)cc1`, for which the IC50 with L1210 [1] was found to be 35 nM. In the series filed under Mus musculus [3], this compound gave an ILS of 107%. This compound returned an OD in the series on L1210 [4] of 45 mg/kg.
In the case of `CCCNc1cc(NS(C)(=O)=O)ccc1Nc1c2ccccc2nc2ccccc12`, the IC50 in the series with L1210 [1] is 286 nM. In the series with Nucleic Acid, this compound returned a Log K of 6.57. The same compound yielded an OD with P388 of 66 mg/kg.
Turning to `CCN(CC)c1cc(NS(C)(=O)=O)ccc1Nc1c2ccccc2nc2ccccc12`, the IC50 with L1210 [1] stood at 4600 nM. Moreover, in the series with Nucleic Acid, the Log K is 5.35. The compound further gave an OD with P388 of 100 mg/kg.
The corresponding values for `CS(=O)(=O)Nc1ccc(Nc2c3ccccc3nc3ccccc23)c(N2CCCC2)c1` are 1300 nM, 5.49 and 45 mg/kg.
As to `CS(=O)(=O)Nc1ccc(Nc2c3ccccc3nc3ccccc23)c([N+](=O)[O-])c1`, the IC50 with L1210 [1] was 9000 nM. Besides, the ILS result in the series filed under Mus musculus [9] was “inactive”. The compound further displayed a Log K in the series on Nucleic Acid of 5.61. The OD with L1210 [4] was over 500 mg/kg.
For the compound `CCCCCCCCS(=O)(=O)Nc1ccc(Nc2c3ccccc3nc3ccccc23)c(NC)c1`, in the series on L1210 [1], the IC50 stood at 217 nM. This compound also registered an ILS in the series listed under Mus musculus [3] of 42%. Further, the Log K with Nucleic Acid was found to be 6.51. Besides, in the series with P388, the OD was found to be 30 mg/kg.
Regarding `CS(=O)(=O)Nc1ccc(Nc2c3ccccc3nc3ccccc23)c(O)c1`, the IC50 in the series with L1210 [1] was 4000 nM. The compound further yielded a pKa in series [2] of 7.56. In the series filed under Mus musculus [3], this compound yielded an ILS of 88%. This compound had a Log K in the series with Nucleic Acid of 5.53. In the series with L1210 [4], this compound had an OD of 25 mg/kg.
As for `CS(=O)(=O)Nc1ccc(Nc2c3ccccc3nc3ccccc23)c(F)c1`, the IC50 in the series on L1210 [1] is 800 nM. Besides, the pKa in series [2] came to 6.62. The same compound registered a Log K with Nucleic Acid of 5.65. For the same compound, the OD in the series on L1210 [4] is over 500 mg/kg.
Regarding `CS(=O)(=O)Nc1ccc(Nc2c3ccccc3nc3ccccc23)c(NCCO)c1`, the IC50 in the series with L1210 [1] is 86 nM. The compound further displayed an ILS in the series listed under Mus musculus [3] of 89%. In the series on Nucleic Acid, this compound had a Log K of 6.49. The compound also yielded an OD in the series on P388 of 45 mg/kg.
With `CCCCCCNc1cc(NS(C)(=O)=O)ccc1Nc1c2ccccc2nc2ccccc12`, the IC50 in the series on L1210 [1] came out at 136 nM. This compound also yielded a Log K in the series on Nucleic Acid of 6.36. Also, the OD in the series with P388 is 60 mg/kg.
